Experimental findings from paper PMC11700703 (Nature cardiovascular research, 2024) are described below.

“Also recorded” adds a separate entry of the source.

The target of test [1] is cTnI binding to immune-captured ATP synthase (UniProt P19429+P31399). Kind of test: Inhibition of cTnI binding to ATP synthase by ELISA. The class given is rat heart mitochondria; recombinant human cTnI. To be noted: P888 2μM. In short, it runs like this:
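ELISA on anti-ATP synthase antibody plates blocked with 2% BSA. Plates were co-incubated with solubilized rat heart mitochondria (4 μg) and recombinant human cTnI (2 μg) ± test peptide (2 μM). After washing, bound cTnI was detected with HRP anti-cTnI antibody (1:5000, 1 h), then TMB, stopped with 2N sulfuric acid; absorbance at 450 nm.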

The test system of test [2] is F1FO-ATP synthase (ATPase activity). Nature of the test: F1FO-ATPase activity assay. To be noted: P888 (2μM) co-incubation with cTnI (2μg); n=3 independent experiments. The class given is biochemical, rat. In short, it runs like this:
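Rat heart mitochondria (4 μg, solubilized) were captured on anti-ATP synthase antibody plates and co-incubated with recombinant human cTnI (2 μg) ± test peptide (2 μM). Absorbance was read over 120 min. Oligomycin served as negative control. n=3 independent experiments, each in 3–4 replicates; two-way ANOVA with Sidak correction.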

The subject of test [3] is mitochondria of rat hearts after myocardial IR. Nature of the test: Rat in vivo LAD ligation IR: mitochondrial oxygen consumption after IR. The following applies: 3mg/kg IP at reperfusion, 24 hours after reperfusion, n=15.

Chain of cTnI binding to immune-captured ATP synthase (P19429 whole entry): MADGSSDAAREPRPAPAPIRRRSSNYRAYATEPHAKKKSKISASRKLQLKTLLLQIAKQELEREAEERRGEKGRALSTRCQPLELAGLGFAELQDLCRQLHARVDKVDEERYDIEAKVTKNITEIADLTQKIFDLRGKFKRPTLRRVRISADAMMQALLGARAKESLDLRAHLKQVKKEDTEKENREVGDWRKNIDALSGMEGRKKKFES
Chain of cTnI binding to immune-captured ATP synthase (P31399 2-161 limits assumed): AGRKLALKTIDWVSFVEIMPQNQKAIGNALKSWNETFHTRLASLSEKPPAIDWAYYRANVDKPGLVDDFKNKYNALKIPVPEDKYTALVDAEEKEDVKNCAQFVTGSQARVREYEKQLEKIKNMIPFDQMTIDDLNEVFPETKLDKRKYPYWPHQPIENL

A2GRKLALKTI11 [P888]: the “inhibition of cTnI binding to the immune-captured ATP synthase” value in test [1] (cTnI (2μg), n=3) is ~ 78%. Further, the “inhibition of cTnI binding to ATP synthase” value in test [1] (n=3, result in words) is reported as “binding is inhibited in the presence of P888; also recorded: inhibited cTnI binding to ATP synthase”. In test [2], the “prevention of cTnI-induced increase in ATPase activity” value is given as “blocked the cTnI-induced increase in ATPase activity; also recorded: P888 co-incubation prevents this effect; also recorded: inhibited cTnI-induced increase in ATPase activity in vitro”. Further, in test [3], the “mitochondrial respiration after IR” value is given as “no significant effect of P888 on mitochondrial function”.
